# Results from ChEMBL document CHEMBL1914430, “Synthesis of some new 1,3,5-trisubstituted pyrazolines bearing benzene sulfonamide as anticancer and anti-inflammatory agents” (Bioorg Med Chem Lett, 2011).
# Key:
# Type in all cases: functional
# Rattus norvegicus = test: Antiinflammatory activity in Wistar rat assessed as inhibition of carrageenan-induced hind paw edema at 20 mg/kg, po administered 30 mins before carrageenan challenge measured after 3 hrs by plethysmometer
# Summary of the method: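 Wistar rats of either sex, 150–175 g, fasted 16 h, n = 6 per group. Compound given orally at 20 mg/kg as a suspension in 1% CMC in water (10 mL/kg); controls got vehicle only. After 30 min, 0.1 mL of 1% carrageenan in saline was injected subplantar into the left hind paw. Paw volume was measured by plethysmometer at 0, 3 and 5 h. Inhibition = (1 − Vt/Vc) × 100, reported as mean ± SEM.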
# HL-60(TB) = test: Anticancer activity against human HL-60(TB) cells after 48 hrs; settings: HL-60, 48 h
# Summary of the method: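 NCI 60-cell-line panel protocol: cells exposed to compound for 48 h. Initial one-dose screen at 10⁻⁵ M. GI50 = concentration giving 50% decrease in net cell growth. TGI = concentration giving total growth inhibition. LC50 = concentration giving net 50% loss of initial cells at the end of incubation. A value not reached or exceeded is reported as greater or less than the highest or lowest concentration tested.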
# K562 = test: Anticancer activity against human K562 cells after 48 hrs; settings: K562, 48 h
# Summary of the method: (§1)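 NCI Drug Evaluation Branch 60-cell-line screen across leukemia, melanoma, lung, colon, CNS, ovarian, renal, prostate and breast panels. The incubation period is 48 h. Parameters are derived from dose–response data: GI50 is the concentration giving 50% decrease in net growth, TGI is total growth inhibition, and LC50 is net 50% loss of initial cells. Values beyond the tested range are reported as greater or less than the maximum or minimum concentration.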
# MOLT-4 = test: Anticancer activity against human MOLT4 cells after 48 hrs; settings: MOLT-4, 48 h
# Summary of the method: (§2)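 NCI 60-line panel protocol with a 48 h incubation. Per line: GI50 = concentration giving 50% decrease in net cell growth; TGI = total growth inhibition; LC50 = net 50% loss of initial cells. When the level was not reached or was exceeded, the value is given as greater or less than the highest or lowest concentration tested.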
# SR = test: Anticancer activity against human SR cells after 48 hrs; summary of the method: as §2
# A549 = test: Anticancer activity against human A549 cells after 48 hrs; settings: A549, 48 h; summary of the method: as §1
# NCI-H226 = test: Anticancer activity against human NCI-H226 cells after 48 hrs; settings: NCI-H226, 48 h; summary of the method: as §2
# NCI-H322M = test: Anticancer activity against human NCI-H322M cells after 48 hrs; summary of the method: as §2
# NCI-H522 = test: Anticancer activity against human NCI-H522 cells after 48 hrs; settings: NCI-H522, 48 h; summary of the method: as §2
# COLO 205 = test: Anticancer activity against human COLO205 cells after 48 hrs; settings: COLO 205, 48 h; summary of the method: as §1
# HCT-116 = test: Anticancer activity against human HCT116 cells after 48 hrs; settings: HCT-116, 48 h; summary of the method: as §1
# SF-295 = test: Anticancer activity against human SF295 cells after 48 hrs; settings: SF-295, 48 h; summary of the method: as §2
# U-251 = test: Anticancer activity against human U251 cells after 48 hrs; settings: U-251, 48 h
# Summary of the method: (§3)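 NCI ~60 human tumour cell line panel with a 48 h incubation. GI50 is the concentration giving a 50% fall in net growth, TGI gives total growth inhibition, and LC50 gives a net 50% loss of initial cells. An effect not reached or exceeded is reported as greater or less than the highest or lowest concentration tested.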
# LOX IMVI = test: Anticancer activity against human LOXIMVI cells after 48 hrs; summary of the method: as §1
# M14 = test: Anticancer activity against human M14 cells after 48 hrs; settings: M14, 48 h; summary of the method: as §1
# SK-MEL-28 = test: Anticancer activity against human SK-MEL-28 cells after 48 hrs; settings: SK-MEL-28, 48 h; summary of the method: as §2
# OVCAR-5 = test: Anticancer activity against human OVCAR5 cells after 48 hrs; settings: OVCAR-5, 48 h; summary of the method: as §2
# OVCAR-8 = test: Anticancer activity against human OVCAR8 cells after 48 hrs; settings: OVCAR-8, 48 h; summary of the method: as §2
# NCI/ADR-RES = test: Anticancer activity against human NCI/ADR-RES cells after 48 hrs; summary of the method: as §2
# SK-OV-3 = test: Anticancer activity against human SKOV3 cells after 48 hrs; settings: SK-OV-3, 48 h; summary of the method: as §2
# 786-0 = test: Anticancer activity against human 786-0 cells after 48 hrs; settings: 786-0, 48 h; summary of the method: as §1
# A498 = test: Anticancer activity against human A498 cells after 48 hrs; settings: A498, 48 h; summary of the method: as §1
# CAKI-1 = test: Anticancer activity against human Caki1 cells after 48 hrs; settings: CAKI-1, 48 h; summary of the method: as §1
# TK-10 = test: Anticancer activity against human TK10 cells after 48 hrs; settings: TK-10, 48 h; summary of the method: as §3
# UO-31 = test: Anticancer activity against human UO31 cells after 48 hrs; settings: UO-31, 48 h, read-out: LC50 (the source's name); summary of the method: as §3
# PC-3 = test: Anticancer activity against human PC3 cells after 48 hrs; settings: PC-3, 48 h; summary of the method: as §2
# MDA-MB-231 = test: Anticancer activity against human MDA-MB-231 cells after 48 hrs; settings: MDA-MB-231, 48 h; summary of the method: as §1
# T47D = test: Anticancer activity against human T47D cells after 48 hrs; summary of the method: as §3
# [1] = read-out: LC50 (the source's name)
smiles,measurement,setting,value
Cc1cc(O)c(C2=NN(c3ccc(S(N)(=O)=O)cc3)C(c3ccccc3O)C2)cc1Cl (stereo not given),inhibition in vivo at 20 mg/kg,Rattus norvegicus,73.6%
same,GI50,HL-60(TB),2990 nM
same,LC50,HL-60(TB),> 100 µM
same,TGI,HL-60(TB),7.32 µM
same,GI50,K562,2560 nM
same,LC50 (concentration killing 50% of initial cells),K562,> 100 µM
same,TGI,K562,14.6 µM
same,GI50,MOLT-4,4.74 µM
same,LC50,MOLT-4,> 100 µM
same,TGI,MOLT-4,34.4 µM
same,GI50,SR,2220 nM
same,LC50 (concentration killing 50% of initial cells),SR,> 100 µM
same,TGI,SR,26.7 µM
same,GI50,A549,3.69 µM
same,LC50 (net 50% loss of initial cells),A549,60.5 µM
same,TGI,A549,15.5 µM
same,GI50,NCI-H226,2210 nM
same,TGI,NCI-H226,7.55 µM
same,CC50,NCI-H226; [1],86.5 µM
same,GI50,NCI-H322M,2500 nM
same,LC50 (net 50% loss of initial cells),NCI-H322M,26 µM
same,TGI,NCI-H322M,7.24 µM
same,GI50,NCI-H522,2150 nM
same,LC50 (concentration killing 50% of initial cells),NCI-H522,28 µM
same,TGI,NCI-H522,6.28 µM
same,GI50,COLO 205,1950 nM
same,LC50 (concentration giving net 50% loss of initial cells),COLO 205,6.43 µM
same,TGI,COLO 205,3.54 µM
same,GI50,HCT-116,1660 nM
same,TGI,HCT-116,3.02 µM
same,CC50,HCT-116; [1],5.5 µM
same,GI50,SF-295,1660 nM
same,LC50 (concentration giving net 50% loss of initial cells),SF-295,8.09 µM
same,TGI,SF-295,3.67 µM
same,GI50,U-251,2780 nM
same,TGI,U-251,7.76 µM
same,CC50,U-251; [1],26.9 µM
same,GI50,LOX IMVI,1730 nM
same,TGI,LOX IMVI,3.19 µM
same,CC50,LOX IMVI; [1],5.87 µM
same,GI50,M14,1760 nM
same,TGI,M14,3.4 µM
same,CC50,M14; [1],6.56 µM
same,GI50,SK-MEL-28,4.05 µM
same,TGI,SK-MEL-28,13.5 µM
same,CC50,SK-MEL-28; [1],37.8 µM
same,GI50,OVCAR-5,1730 nM
same,LC50,OVCAR-5,8.12 µM
same,TGI,OVCAR-5,3.75 µM
same,GI50,OVCAR-8,3.89 µM
same,TGI,OVCAR-8,16.5 µM
same,CC50,OVCAR-8; [1],91.8 µM
same,GI50,NCI/ADR-RES,3.61 µM
same,TGI,NCI/ADR-RES,14.1 µM
same,CC50,NCI/ADR-RES; [1],54.1 µM
same,GI50,SK-OV-3,4.41 µM
same,TGI,SK-OV-3,14.9 µM
same,CC50,SK-OV-3; [1],38.6 µM
same,GI50,786-0,2230 nM
same,TGI,786-0,4.21 µM
same,CC50,786-0; [1],7.94 µM
same,GI50,A498,2790 nM
same,TGI,A498,14.5 µM
same,CC50,A498; [1],46.9 µM
same,GI50,CAKI-1,1560 nM
same,LC50 (concentration giving 50% net loss of initial cells),CAKI-1,16.6 µM
same,TGI,CAKI-1,4.44 µM
same,GI50,TK-10,3.3 µM
same,LC50,TK-10,27.2 µM
same,TGI,TK-10,6.85 µM
same,CC50,UO-31,38.5 µM
same,GI50,PC-3,1330 nM
same,TGI,PC-3,3.52 µM
same,CC50,PC-3; [1],9.33 µM
same,GI50,MDA-MB-231,2300 nM
same,TGI,MDA-MB-231,6.69 µM
same,CC50,MDA-MB-231; [1],29.5 µM
same,GI50,T47D,3.18 µM
same,TGI,T47D,14.6 µM
same,CC50,T47D; [1],64.9 µM
